Experimental data reported in ChEMBL document CHEMBL1926569, “Novel (E)-1-(4-methyl-2-(alkylamino)thiazol-5-yl)-3-arylprop-2-en-1-ones as potent antimicrobial agents” (2011).
In brackets after ≈: the same amount, converted by molar mass.

What was measured:
Staphylococcus aureus [1] = assay: Antibacterial activity against Staphylococcus aureus ATCC 6538 after 24 hrs by microdilution method; assay type: functional; settings: ATCC 6538, 24 h
How it was run: (§1)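 Broth microdilution in 96-well plates. Bacterial suspensions were adjusted in sterile saline to 1.0 × 10⁵ CFU/ml, prepared daily and kept at 4 °C. Compound was added to LB broth with 1.0 × 10⁴ CFU per well and shaken at 160 rpm for 24 h at […] (so in the source). MIC is the lowest concentration with no visible growth under a binocular microscope. OD655 was also read. Duplicate, repeated three times.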

Bacillus cereus [2] = assay: Antibacterial activity against clinical isolate of Bacillus cereus after 24 hrs by microdilution method; assay type: functional; how it was run: as §1
Micrococcus flavus [3] = assay: Antibacterial activity against Micrococcus flavus ATCC 10240 after 24 hrs by microdilution method; assay type: functional; settings: ATCC 10240, 24 h; how it was run: as §1
Listeria monocytogenes [4] = assay: Antibacterial activity against Listeria monocytogenes NCTC 7973 after 24 hrs by microdilution method; assay type: functional; settings: NCTC 7973, 24 h; how it was run: as §1
Pseudomonas aeruginosa [5] = assay: Antibacterial activity against Pseudomonas aeruginosa ATCC 27853 after 24 hrs by microdilution method; assay type: functional; settings: ATCC 27853, 24 h; how it was run: as §1
Salmonella typhimurium [6] = assay: Antibacterial activity against Salmonella Typhimurium ATCC 13311 after 24 hrs by microdilution method; assay type: functional, Salmonella enterica subsp. enterica serovar Typhimurium; settings: Salmonella enterica, ATCC 13311, 24 h; how it was run: as §1
Escherichia coli [7] = assay: Antibacterial activity against Escherichia coli ATCC 35210 after 24 hrs by microdilution method; assay type: functional; settings: ATCC 35210, 24 h; how it was run: as §1
Enterococcus faecalis [8] = assay: Antibacterial activity against Enterococcus faecalis isolated from human after 24 hrs by microdilution method; assay type: functional; how it was run: as §1
Staphylococcus aureus [9] = assay: Antibacterial activity against Staphylococcus aureus ATCC 6538 incubated for 24 hrs followed by serial sub-cultivation for 24 hrs by microdilution method; assay type: functional; settings: ATCC 6538, 24 h
How it was run: (§2)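 MBC: after the 24 h LB broth microdilution (1.0 × 10⁴ CFU per well, 160 rpm), wells were serially sub-cultured into fresh broth plates and incubated a further 24 h. MBC is the lowest concentration with no visible growth, taken as 99.5% killing of the original inoculum. Duplicate, repeated three times.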

Bacillus cereus [10] = assay: Antibacterial activity against clinical isolate of Bacillus cereus incubated for 24 hrs followed by serial sub-cultivation for 24 hrs by microdilution; assay type: functional; how it was run: as §2
Micrococcus flavus [11] = assay: Antibacterial activity against Micrococcus flavus ATCC 10240 incubated for 24 hrs followed by serial sub-cultivation for 24 hrs by microdilution; assay type: functional; settings: ATCC 10240, 24 h; how it was run: as §2
Listeria monocytogenes [12] = assay: Antibacterial activity against Listeria monocytogenes NCTC 7973 incubated for 24 hrs followed by serial sub-cultivation for 24 hrs by microdilution; assay type: functional; settings: NCTC 7973, 24 h; how it was run: as §2
Pseudomonas aeruginosa [13] = assay: Antibacterial activity against Pseudomonas aeruginosa ATCC 27853 incubated for 24 hrs followed by serial sub-cultivation for 24 hrs by microdilution; assay type: functional; settings: ATCC 27853, 24 h; how it was run: as §2
Salmonella typhimurium [14] = assay: Antibacterial activity against Salmonella Typhimurium ATCC 13311 incubated for 24 hrs followed by serial sub-cultivation for 24 hrs by microdilution; assay type: functional, Salmonella enterica subsp. enterica serovar Typhimurium; settings: Salmonella enterica, ATCC 13311, 24 h; how it was run: as §2
Escherichia coli [15] = assay: Antibacterial activity against Escherichia coli ATCC 35210 incubated for 24 hrs followed by serial sub-cultivation for 24 hrs by microdilution; assay type: functional; settings: ATCC 35210, 24 h; how it was run: as §2
Enterococcus faecalis [16] = assay: Antibacterial activity against Enterococcus faecalis isolated from human incubated for 24 hrs followed by serial sub-cultivation for 24 hrs by microdilution; assay type: functional; how it was run: as §2
Aspergillus ochraceus [17] = assay: Antifungal activity against Aspergillus ochraceus ATCC 12066 after 72 hrs by serial dilution technique; assay type: functional; settings: ATCC 12066, 72 h
How it was run: (§3)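 Modified microdilution in 96-well plates. Fungi were kept on malt agar at 4 °C. Spores were washed off in sterile 0.85% saline with 0.1% Tween 80. Compounds were dissolved at 1 mg/ml in 5% DMSO with 0.1% Tween 80 and added to malt broth with inoculum. Plates were shaken at 160 rpm for 72 h at 28 °C. Duplicate, repeated three times.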

Aspergillus niger [18] = assay: Antifungal activity against Aspergillus niger ATCC 6275 after 72 hrs by serial dilution technique; assay type: functional; settings: ATCC 6275, 72 h; how it was run: as §3
Aspergillus flavus [19] = assay: Antifungal activity against Aspergillus flavus ATCC 9643 after 72 hrs by serial dilution technique; assay type: functional; settings: ATCC 9643, 72 h; how it was run: as §3
Talaromyces funiculosus [20] = assay: Antifungal activity against Penicillium funiculosum ATCC 36839 after 72 hrs by serial dilution technique; assay type: functional; settings: ATCC 36839, 72 h; how it was run: as §3
Penicillium ochrochloron [21] = assay: Antifungal activity against Penicillium ochrochloron ATCC 9112 after 72 hrs by serial dilution technique; assay type: functional; settings: ATCC 9112, 72 h; how it was run: as §3
Trichoderma viride [22] = assay: Antifungal activity against Trichoderma viride IAM 5061 after 72 hrs by serial dilution technique; assay type: functional; settings: IAM 5061, 72 h; how it was run: as §3
Candida albicans [23] = assay: Antifungal activity against Candida albicans isolated from human after 72 hrs by serial dilution technique; assay type: functional; how it was run: as §3
Aspergillus ochraceus [24] = assay: Antifungal activity against Aspergillus ochraceus ATCC 12066 incubated for 72 hrs followed by serial sub-cultivation for 72 hrs by serial dilution technique; assay type: functional; settings: ATCC 12066, 72 h
How it was run: (§4)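 MFC: material from 72 h malt broth microdilution wells was serially sub-cultured into fresh broth plates and incubated a further 72 h at 28 °C. Fungicidal concentration is taken from growth after sub-culture. Duplicate, repeated three times.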

Aspergillus fumigatus [25] = assay: Antifungal activity against Aspergillus fumigatus isolated from human incubated for 72 hrs followed by serial sub-cultivation for 72 hrs by serial dilution technique; assay type: functional; how it was run: as §4
Aspergillus niger [26] = assay: Antifungal activity against Aspergillus niger ATCC 6275 incubated for 72 hrs followed by serial sub-cultivation for 72 hrs by serial dilution technique; assay type: functional; settings: ATCC 6275, 72 h; how it was run: as §4
Aspergillus flavus [27] = assay: Antifungal activity against Aspergillus flavus ATCC 9643 incubated for 72 hrs followed by serial sub-cultivation for 72 hrs by serial dilution technique; assay type: functional; settings: ATCC 9643, 72 h; how it was run: as §4
Talaromyces funiculosus [28] = assay: Antifungal activity against Penicillium funiculosum ATCC 36839 incubated for 72 hrs followed by serial sub-cultivation for 72 hrs by serial dilution technique; assay type: functional; settings: ATCC 36839, 72 h; how it was run: as §4
Penicillium ochrochloron [29] = assay: Antifungal activity against Penicillium ochrochloron ATCC 9112 incubated for 72 hrs followed by serial sub-cultivation for 72 hrs by serial dilution technique; assay type: functional; settings: ATCC 9112, 72 h; how it was run: as §4
Trichoderma viride [30] = assay: Antifungal activity against Trichoderma viride IAM 5061 incubated for 72 hrs followed by serial sub-cultivation for 72 hrs by serial dilution technique; assay type: functional; settings: IAM 5061, 72 h; how it was run: as §4
Candida albicans [31] = assay: Antifungal activity against Candida albicans isolated from human incubated for 72 hrs followed by serial sub-cultivation for 72 hrs by serial dilution technique; assay type: functional; how it was run: as §4
Pseudomonas aeruginosa [32] = assay: Ratio of ampicillin MIC to compound MIC for Pseudomonas aeruginosa ATCC 27853; assay type: functional
Aspergillus ochraceus [33] = assay: Ratio of bifonazole to compound for Aspergillus ochraceus ATCC 12066; assay type: functional
Aspergillus niger [34] = assay: Ratio of bifonazole to compound for Aspergillus niger ATCC 6275; assay type: functional
Talaromyces funiculosus [35] = assay: Ratio of bifonazole to compound for Penicillium funiculosum ATCC 36839; assay type: functional
Penicillium ochrochloron [36] = assay: Ratio of bifonazole to compound for Penicillium ochrochloron ATCC 9112; assay type: functional
Trichoderma viride [37] = assay: Ratio of bifonazole to compound for Trichoderma viride IAM 5061; assay type: functional
Candida albicans [38] = assay: Ratio of bifonazole to compound for Candida albicans isolated from human; assay type: functional
Aspergillus ochraceus [39] = assay: Ratio of ketoconazole to compound for Aspergillus ochraceus ATCC 12066; assay type: functional
Aspergillus fumigatus [40] = assay: Ratio of ketoconazole to compound for Aspergillus fumigatus isolated from human; assay type: functional
Penicillium ochrochloron [41] = assay: Ratio of ketoconazole to compound for Penicillium ochrochloron ATCC 9112; assay type: functional
Candida albicans [42] = assay: Ratio of ketoconazole to compound for Candida albicans isolated from human; assay type: functional
Aspergillus ochraceus [43] = assay: Antifungal activity against Aspergillus ochraceus after 72 hrs by serial dilution technique

- MIC (Staphylococcus aureus [1]): 98 µM (≈ 30.1 µg/mL)
- MIC (Bacillus cereus [2]): 49.1 µM (≈ 15.1 µg/mL)
- MIC (Micrococcus flavus [3]): 32.7 µM (≈ 10 µg/mL)
- MIC (Listeria monocytogenes [4]): 98 µM (≈ 30.1 µg/mL)
- MIC (Pseudomonas aeruginosa [5]): 65.3 µM (≈ 20 µg/mL)
- MIC (Salmonella typhimurium [6]): 49.1 µM (≈ 15.1 µg/mL)
- MIC (Escherichia coli [7]): 49.1 µM (≈ 15.1 µg/mL)
- MIC (Enterococcus faecalis [8]): 49.1 µM (≈ 15.1 µg/mL)
- MIC (Aspergillus ochraceus [17]): 65.3 µM (≈ 20 µg/mL)
- MIC (Aspergillus niger [18]): 65.3 µM (≈ 20 µg/mL)
- MIC (Aspergillus flavus [19]): 65.3 µM (≈ 20 µg/mL)
- MIC (Talaromyces funiculosus [20]): 32.7 µM (≈ 10 µg/mL)
- MIC (Penicillium ochrochloron [21]): 65.3 µM (≈ 20 µg/mL)
- MIC (Trichoderma viride [22]): 32.7 µM (≈ 10 µg/mL)
- MIC (Candida albicans [23]): 32.7 µM (≈ 10 µg/mL)
- MIC (Aspergillus ochraceus [43]): 32.7 µM (≈ 10 µg/mL)
Structure (SMILES): CCNc1nc(C)c(C(=O)/C=C/c2cccc(Cl)c2)s1
- MBC (Staphylococcus aureus [9]): 98 µM (≈ 30.1 µg/mL)
- MBC (Bacillus cereus [10]): 65.3 µM (≈ 20 µg/mL)
- MBC (Micrococcus flavus [11]): 81.7 µM (≈ 25.1 µg/mL)
- MBC (Listeria monocytogenes [12]): 114 µM (≈ 35.1 µg/mL)
- MBC (Pseudomonas aeruginosa [13]): 81.7 µM (≈ 25.1 µg/mL)
- MBC (Salmonella typhimurium [14]): 65.3 µM (≈ 20 µg/mL)
- MBC (Escherichia coli [15]): 65.3 µM (≈ 20 µg/mL)
- MBC (Enterococcus faecalis [16]): 65.3 µM (≈ 20 µg/mL)
- MFC (Aspergillus ochraceus [24]): 81.7 µM (≈ 25.1 µg/mL)
- MFC (Aspergillus fumigatus [25]): 65.3 µM (≈ 20 µg/mL)
- MFC (Aspergillus niger [26]): 81.7 µM (≈ 25.1 µg/mL)
- MFC (Aspergillus flavus [27]): 81.7 µM (≈ 25.1 µg/mL)
- MFC (Talaromyces funiculosus [28]): 65.3 µM (≈ 20 µg/mL)
- MFC (Penicillium ochrochloron [29]): 81.7 µM (≈ 25.1 µg/mL)
- MFC (Trichoderma viride [30]): 65.3 µM (≈ 20 µg/mL)
- MFC (Candida albicans [31]): 65.3 µM (≈ 20 µg/mL)
- Ratio (Pseudomonas aeruginosa [32]): 10
- Ratio (Aspergillus ochraceus [33]): 10
- Ratio (Aspergillus niger [34]): 10
- Ratio (Talaromyces funiculosus [35]): 10
- Ratio (Penicillium ochrochloron [36]): 10
- Ratio (Trichoderma viride [37]): 10
- Ratio (Candida albicans [38]): 10
- Ratio (Aspergillus ochraceus [39]): 10
- Ratio (Aspergillus fumigatus [40]): 10
- Ratio (Penicillium ochrochloron [41]): 10
- Ratio (Candida albicans [42]): 10
